Laboratory results from ChEMBL document CHEMBL1135776, “Benzo- and cyclohexanomazindol analogues as potential inhibitors of the cocaine binding site at the dopamine transporter” (J Med Chem, 2002).

How the values were obtained:
[1] = biological target: T1, Sodium-dependent dopamine transporter (Homo sapiens, UniProt Q01959); experiment: Inhibition of [125I]- RTI -55 binding at the Dopamine transporter sites on HEK-hDAT cells; type: cell-based
How it was run: (§1)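 Membranes from HEK293 cells expressing hDAT, hSERT or hNET (about 10–15 μg protein) preincubated 10 min with compound in Krebs-HEPES pH 7.4 containing pargyline, tropolone and ascorbate. Duplicates, two or three experiments; IC50 converted to Ki by Cheng-Prusoff.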

HEK293 [2] = experiment: Ability to block the uptake of [3H]- DA(dopamine) in HEK-hDAT cells; type: functional, cell-based; conditions: Homo sapiens
HEK293 [3] = experiment: Ability to block the uptake of [3H]NE (norepinephrine) in HEK-hNET cells; type: functional, cell-based; conditions: Homo sapiens
HEK293 [4] = experiment: Ability to block the uptake of [3H]- 5- HT(serotonin) in HEK-hSERT cells; type: functional, cell-based; conditions: Homo sapiens
[5] = biological target: T2, Sodium-dependent noradrenaline transporter (Homo sapiens, UniProt P23975); experiment: Inhibition of [125I]- RTI -55 binding at the Norepinephrine transporter sites on HEK-hNET cells; type: cell-based
T2 sequence (P23975 whole entry): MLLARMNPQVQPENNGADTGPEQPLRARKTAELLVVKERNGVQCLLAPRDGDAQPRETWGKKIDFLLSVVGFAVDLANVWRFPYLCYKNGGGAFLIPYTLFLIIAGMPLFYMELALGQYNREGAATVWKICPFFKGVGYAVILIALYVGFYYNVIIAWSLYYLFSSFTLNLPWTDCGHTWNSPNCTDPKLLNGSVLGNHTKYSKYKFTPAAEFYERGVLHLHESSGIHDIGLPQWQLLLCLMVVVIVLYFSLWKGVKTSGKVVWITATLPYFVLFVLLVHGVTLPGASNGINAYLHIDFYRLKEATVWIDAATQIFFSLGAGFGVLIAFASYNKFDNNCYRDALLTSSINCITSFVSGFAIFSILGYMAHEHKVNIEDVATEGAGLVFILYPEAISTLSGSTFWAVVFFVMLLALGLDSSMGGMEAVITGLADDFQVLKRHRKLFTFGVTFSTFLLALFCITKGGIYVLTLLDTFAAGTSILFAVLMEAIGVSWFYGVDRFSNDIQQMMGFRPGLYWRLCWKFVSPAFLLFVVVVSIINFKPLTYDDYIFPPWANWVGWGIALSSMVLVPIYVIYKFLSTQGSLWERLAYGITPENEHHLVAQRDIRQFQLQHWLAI
How it was run: as §1, with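 “ascorbate. Then [125I]RTI-55 (40–80 pM final) added, 90 min at 25 °C, filtration. […]” for “ascorbate.”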

[6] = biological target: Sodium-dependent serotonin transporter (Homo sapiens, UniProt P31645); experiment: Inhibition of [125I]- RTI -55 binding at the Serotonin transporter sites on HEK-hSERT cells; type: cell-based
Sequence of Sodium-dependent serotonin transporter (P31645 whole entry): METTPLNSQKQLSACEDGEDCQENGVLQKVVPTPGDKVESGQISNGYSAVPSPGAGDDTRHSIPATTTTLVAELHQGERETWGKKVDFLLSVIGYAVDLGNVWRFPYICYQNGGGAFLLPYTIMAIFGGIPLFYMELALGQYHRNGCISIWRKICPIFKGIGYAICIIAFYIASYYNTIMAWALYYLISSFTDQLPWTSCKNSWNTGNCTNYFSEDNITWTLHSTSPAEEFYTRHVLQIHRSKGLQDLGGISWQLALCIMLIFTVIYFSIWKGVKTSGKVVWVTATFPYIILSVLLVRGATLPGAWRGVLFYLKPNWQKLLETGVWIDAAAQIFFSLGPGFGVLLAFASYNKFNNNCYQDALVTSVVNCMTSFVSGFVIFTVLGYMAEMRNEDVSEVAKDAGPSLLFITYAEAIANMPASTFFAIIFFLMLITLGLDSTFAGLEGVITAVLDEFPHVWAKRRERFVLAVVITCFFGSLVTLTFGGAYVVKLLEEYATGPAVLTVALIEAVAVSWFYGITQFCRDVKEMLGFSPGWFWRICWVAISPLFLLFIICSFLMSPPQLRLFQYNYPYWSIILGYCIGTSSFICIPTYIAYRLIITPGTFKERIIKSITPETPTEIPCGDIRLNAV
How it was run: as §1, with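 “ascorbate. Then [125I]RTI-55 (40–80 pM final) added, 90 min at 25 °C, filtration. […]” for “ascorbate.”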

[7] = biological target: Monoamine transporters; Norepinephrine & dopamine (Homo sapiens) (UniProt Q01959+P23975); experiment: Selectivity ratio as ratio of IC50 value against NET to that of DAT; type: protein assay
Sequence of Monoamine transporters; Norepinephrine & dopamine (Homo sapiens) (P23975 whole entry, looked up): as the sequence (P23975 whole entry) above
Sequence of Monoamine transporters; Norepinephrine & dopamine (Homo sapiens) (Q01959 whole entry, looked up): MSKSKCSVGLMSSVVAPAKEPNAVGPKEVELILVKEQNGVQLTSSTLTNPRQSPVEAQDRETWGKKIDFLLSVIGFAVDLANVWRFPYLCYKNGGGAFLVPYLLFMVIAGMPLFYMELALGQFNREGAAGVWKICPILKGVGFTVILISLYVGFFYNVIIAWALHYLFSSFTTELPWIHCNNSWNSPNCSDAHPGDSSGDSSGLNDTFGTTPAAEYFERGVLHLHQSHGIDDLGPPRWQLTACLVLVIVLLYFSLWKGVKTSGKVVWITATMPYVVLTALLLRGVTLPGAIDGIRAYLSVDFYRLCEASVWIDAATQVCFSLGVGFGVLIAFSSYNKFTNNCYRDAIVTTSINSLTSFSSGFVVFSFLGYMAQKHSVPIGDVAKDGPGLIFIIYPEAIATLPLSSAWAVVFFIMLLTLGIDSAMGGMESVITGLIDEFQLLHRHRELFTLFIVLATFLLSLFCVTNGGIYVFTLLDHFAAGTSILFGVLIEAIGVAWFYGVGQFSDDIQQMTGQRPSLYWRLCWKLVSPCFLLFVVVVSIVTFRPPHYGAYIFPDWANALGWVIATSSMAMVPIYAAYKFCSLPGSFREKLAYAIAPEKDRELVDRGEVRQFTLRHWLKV

[8] = biological target: Monoamine transporters; serotonin & dopamine (Homo sapiens) (UniProt P31645+Q01959); experiment: Selectivity ratio as ratio of IC50 value against SERT to that of DAT; type: protein assay
Sequence of Monoamine transporters; serotonin & dopamine (Homo sapiens) (P31645 whole entry, looked up): as the sequence (P31645 whole entry) above
Sequence of Monoamine transporters; serotonin & dopamine (Homo sapiens) (Q01959 whole entry, looked up): as the sequence (Q01959 whole entry, looked up) above

[9] = Discrimination ratio against NET as ratio of IC50 to that of Ki uptake to NET.; type: functional
How it was run: (§2)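 Ratio of uptake IC50 in transporter-expressing HEK293 cells to [125I]RTI-55 binding Ki at the same human transporter (DAT, SERT or NET). Both were measured in this work: uptake with 20 nM [3H]amine for 10 min at 25 °C, binding for 90 min at 25 °C.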

[10] = Discrimination ratio against SERT as ratio of IC50 to that of Ki uptake to SERT.; type: functional; how it was run: as §2
HEK hDAT [11] = experiment: Ratio of the IC50 against DAT in HEK hDAT cells to that of guinea pig striatal membranes.; type: cell-based
HEK hDAT [12] = experiment: Ratio of the IC50 against DAT in HEK hDAT cells to that of rat striatal membranes.; type: cell membranes; conditions: Membrane
[13] = Ratio of the IC50 against DAT in rat striatal membranes to that of guinea pig striatal membranes.; type: cell membranes; conditions: Membrane
[14] = biological target: T1, Sodium-dependent dopamine transporter; experiment: (§3) Ratio of the IC50 value of Mazindol to that in guinea pig was determined; type: functional; conditions: Cavia porcellus; target entry is the homologue from another species
[15] = Discrimination ratio against DAT as ratio of IC50 to that of Ki uptake to DAT.; type: functional; how it was run: as §2
[16] = biological target: T2, Sodium-dependent noradrenaline transporter; experiment: Displacement of [125I]RTI-55 from human Norepinephrine transporter expressed in HEK cells; type: cell-based, HEK293
How it was run: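 Membranes from HEK293 cells expressing hNET, about 10–15 μg protein per tube. Compounds diluted from 10 mM DMSO stock, preincubated 10 min, then 40–80 pM [125I]RTI-55 added, 90 min at 25 °C in Krebs-HEPES pH 7.4. […] GF/C filtration; two or three experiments in duplicate; IC50 converted to Ki by Cheng-Prusoff.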

[17] = biological target: Sodium-dependent dopamine transporter (Rattus norvegicus, UniProt P23977); experiment: Ability to displace [3H]WIN-35428 from dopamine transporter on rat striatal membrane.
Sequence of Sodium-dependent dopamine transporter (Rattus norvegicus, UniProt P23977) (P23977 whole entry): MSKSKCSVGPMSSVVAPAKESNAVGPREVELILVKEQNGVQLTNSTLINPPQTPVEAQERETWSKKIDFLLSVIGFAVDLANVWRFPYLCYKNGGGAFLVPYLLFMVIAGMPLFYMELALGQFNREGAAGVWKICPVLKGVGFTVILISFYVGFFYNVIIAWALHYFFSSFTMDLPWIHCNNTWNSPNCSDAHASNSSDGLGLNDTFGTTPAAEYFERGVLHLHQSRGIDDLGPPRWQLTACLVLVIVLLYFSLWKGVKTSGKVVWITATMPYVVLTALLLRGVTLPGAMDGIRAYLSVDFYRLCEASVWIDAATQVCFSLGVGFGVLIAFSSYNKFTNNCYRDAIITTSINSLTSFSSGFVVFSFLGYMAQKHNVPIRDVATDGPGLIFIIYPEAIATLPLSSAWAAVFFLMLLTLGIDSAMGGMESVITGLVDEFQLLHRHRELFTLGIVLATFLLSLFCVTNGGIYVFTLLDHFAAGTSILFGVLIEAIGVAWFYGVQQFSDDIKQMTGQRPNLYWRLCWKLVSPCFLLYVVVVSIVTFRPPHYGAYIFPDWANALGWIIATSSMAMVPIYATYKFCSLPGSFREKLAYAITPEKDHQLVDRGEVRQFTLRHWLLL
How it was run: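 Rat (male Sprague–Dawley, 200–225 g) striatal membranes in modified Krebs-HEPES pH 7.4; 2.5 mg tissue (wet weight) per tube with 1.5 nM [3H]WIN 35,428. Membranes preincubated 5 min with test compound, then incubated 60 min on ice. Nonspecific binding defined with 0.1 mM cocaine. Filtration over BSA-soaked GF/B filters, scintillation counting; triplicate samples.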

[18] = as §3; type: functional

T1 sequence (Q01959 whole entry): as the sequence (Q01959 whole entry, looked up) above

SMILES | Ki [1] [µM] | IC50 (HEK293 [2]) [µM] | IC50 (HEK293 [3]) [µM] | IC50 (HEK293 [4]) [µM] | Ki [5] [µM] | Ki [6] [µM] | Ratio [7] | Ratio [8] | Ratio [9] | Ratio [10] | Ratio [14] | Ratio [15] | other results
OC1(c2ccc3ccccc3c2)c2ccc3ccccc3c2C2=NCCN21 (stereo not drawn) | 0.00283 | 0.88 | 0.038 | 0.37 | 0.0052 | 0.011 | 1.9 | 3.9 | 7 | 34 | 13 | 311 | Ratio (HEK hDAT [11]): 0.9; Ratio (HEK hDAT [12]): 0.07; Ratio [13]: 11.6
OC1(c2ccc(Cl)cc2)c2ccccc2C2=NCCCN21 (stereo not drawn) | 0.0017 | 0.0037 | 0.0049 | 0.053 | – | 0.039 | 10.7 | 22.9 | 0.3 | 1.4 | 10.1 | 2.2 | Ki [16]: 0.0182 µM
OC1(c2ccc(Cl)cc2)c2ccccc2C2=NCCN21 (stereo not drawn) [MAZINDOL] | – | – | 0.0049 | 0.094 | 0.018 | 0.05 | – | – | – | – | – | – | –
OC1(c2ccc(Cl)cc2)c2cc3ccccc3cc2C2=NCCN21 (stereo not drawn) | – | – | – | – | – | – | – | – | – | – | 1.3 | – | –
OC1(c2ccc(Cl)cc2)c2ccccc2C2=N[C@H]3CCCC[C@@H]3N21 (stereo partly drawn) | 0.152 | 0.063 | 0.323 | > 10 | 0.69 | 0.6 | 4.1 | 3.9 | 0.5 | > 17 | 15.8 | 0.4 | IC50 [17]: 0.0342 µM; Ratio (HEK hDAT [11]): 56.3; Ratio (HEK hDAT [12]): 4.4; Ratio [13]: 12.7
OC1(c2ccc(Cl)cc2)c2ccc3ccccc3c2C2=NCCCN21 (stereo not drawn) | 0.00201 | 0.366 | 0.053 | 0.7 | 0.0053 | 0.0055 | 2.6 | 2.8 | 10 | 127 | 20.3 | 182 | Ratio (HEK hDAT [11]): 1; Ratio (HEK hDAT [12]): 0.05; Ratio [13]: 17.8
OC1(c2ccc3ccccc3c2)c2ccccc2C2=NCCN21 (stereo not drawn) | 0.045 | 0.066 | 0.0045 | 0.0018 | 0.011 | 0.0023 | 0.24 | 0.05 | 0.4 | 0.8 | 10.4 | 1.5 | Ratio (HEK hDAT [11]): 11; Ratio (HEK hDAT [12]): 1.9; Ratio [13]: 5.7
OC1(c2ccc(Cl)cc2)c2ccccc2C2=N[C@@H]3CCCC[C@@H]3N21 (stereo partly drawn) | – | – | – | – | – | – | – | – | – | – | 5.1 | – | –
OC1(c2ccc(Cl)cc2)c2ccc3ccccc3c2C2=NCCN21 (stereo not drawn) | 0.0272 | 0.085 | 0.013 | 3.21 | 0.0334 | 0.224 | 1.2 | 8.2 | 0.4 | 14.3 | 4 | 3.2 | Ratio (HEK hDAT [11]): 2.6; Ratio (HEK hDAT [12]): 1.7; Ratio [13]: 1.5
OC1(c2ccc(Cl)cc2)c2ccc3ccccc3c2C2=N[C@H]3CCCC[C@@H]3N21 (mixture of isomers) | – | – | – | – | – | – | – | – | – | – | < 0.02 | – | –
OC1(c2ccc(Cl)cc2)c2c(ccc3ccccc23)C2=NCCN21 (stereo not drawn) | – | – | – | – | – | – | – | – | – | – | 0.2 | – | –
OC1(c2cccc3ccccc23)c2ccccc2C2=NCCN21 (stereo not drawn) | – | – | – | – | – | – | – | – | – | – | 0.02 | – | –
OC1(c2ccc(Cl)cc2)c2ccccc2C2=Nc3ccccc3CN21 (stereo not drawn) | – | – | – | – | – | – | – | – | – | – | < 0.02 | – | –
OC1(c2ccc3c(c2)CCCC3)c2ccccc2C2=NCCN21 (stereo not drawn) | – | – | – | – | – | – | – | – | – | – | < 0.02 | – | –
OC1(c2ccc3ccccc3c2)c2c(c3ccccc3c3ccccc23)C2=NCCN21 (stereo not drawn) | – | – | – | – | – | – | – | – | – | – | – | – | Ratio [18]: <0.02
OC1(c2ccc(Cl)cc2)c2ccccc2C2=NCc3ccccc3CN21 (stereo not drawn) | – | – | – | – | – | – | – | – | – | – | < 0.02 | – | –
OC1(c2ccc(Cl)cc2)c2c(c3ccccc3c3ccccc23)C2=NCCN21 (stereo not drawn) | – | – | – | – | – | – | – | – | – | – | – | – | Ratio [18]: <0.02
OC1(c2ccc(Cl)cc2)c2ccccc2-c2nc3ccccc3n21 (stereo not drawn) | – | – | – | – | – | – | – | – | – | – | < 0.02 | – | –
